{"source": "ChEMBL document CHEMBL1649117", "about": "“GRL-02031, a novel nonpeptidic protease inhibitor (PI) containing a stereochemically defined fused cyclopentanyltetrahydrofuran potent against multi-PI-resistant human immunodeficiency virus type 1 in vitro” (Antimicrob Agents Chemother, 2009)", "key": {"[1]": {"test_system": "Human immunodeficiency virus 1", "assay": "Ratio of EC50 for amprenavir to compound against HIV1 NL4-3 harboring I50V mutation in protease encoding region infected in human […] cells", "format": "functional"}, "[2]": {"test_system": "Human immunodeficiency virus 1", "assay": "Ratio of EC50 for ritonavir to compound against HIV1 NL4-3 harboring I85V mutation in protease encoding region infected in human […] cells", "format": "functional"}, "[3]": {"test_system": "Human immunodeficiency virus 1", "assay": "Antiviral activity against HIV1 NL4-3 harboring L33F mutation in protease encoding region infected in human […] cells assessed as inhibition of p24 Gag protein production by ELISA", "format": "functional, organism-based", "settings": "Human immunodeficiency virus 1, NL4-3", "method_in_brief": "(§1)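 Protease PCR fragments (ApaI/SmaI) were cloned into pHIV-1NLSma, and virions were harvested from transfected 293T cells over 48 h. MT-4 target cells (10^5/ml) were infected with 100 TCID50s, with or without drug, at 37°C. Day-7 supernatant p24 Gag was read by chemiluminescent enzyme immunoassay.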"}, "[4]": {"test_system": "Human immunodeficiency virus 1", "assay": "Ratio of EC50 for ritonavir to compound against HIV1 NL4-3 harboring L33F mutation in protease encoding region infected in human […] cells", "format": "functional"}, "[5]": {"test_system": "Human immunodeficiency virus 1", "assay": "Ratio of EC50 for amprenavir to compound against HIV1 NL4-3 harboring L10F/M46I/I47V/V82I/I85V mutation in protease encoding region infected in human […] cells", "format": "functional"}, "[6]": {"test_system": "Human immunodeficiency virus 1", "assay": "Ratio of EC50 for HIV1 NL4-3 harboring L10F/I47V/V82I/I85V mutation in protease encoding region infected in human […] cells to EC50 for HIV1 NL4-3 infected in human MT4 cells", "format": "functional"}, "[7]": {"test_system": "Human immunodeficiency virus 1", "assay": "Ratio of EC50 for HIV1 NL4-3 harboring L10F mutation in protease encoding region infected in human […] cells to EC50 for HIV1 NL4-3 infected in human MT4 cells", "format": "functional"}, "[8]": {"test_system": "Human immunodeficiency virus 1", "assay": "Ratio of EC50 for ritonavir to compound against HIV1 NL4-3 harboring V82I/I85V mutation in protease encoding region infected in human […] cells", "format": "functional"}, "[9]": {"test_system": "Human immunodeficiency virus 1", "assay": "Antiviral activity against HIV1 NL4-3 harboring M46I mutation in protease encoding region infected in human […] cells assessed as inhibition of p24 Gag protein production by ELISA", "format": "functional, organism-based", "settings": "Human immunodeficiency virus 1, NL4-3", "method_in_brief": "as §1"}, "[10]": {"test_system": "Human immunodeficiency virus 1", "assay": "Antiviral activity against HIV1 NL4-3 harboring I84V/I85V mutation in protease encoding region infected in human […] cells assessed as inhibition of p24 Gag protein production by ELISA", "format": "functional, organism-based", "settings": "Human immunodeficiency virus 1, NL4-3", "method_in_brief": "as §1"}, "[11]": {"test_system": "Human immunodeficiency virus 1", "assay": "Antiviral activity against HIV1 NL4-3 harboring I85V mutation in protease encoding region infected in human […] cells assessed as inhibition of p24 Gag protein production by ELISA", "format": "functional, organism-based", "settings": "Human immunodeficiency virus 1, NL4-3", "method_in_brief": "as §1"}, "[12]": {"test_system": "Human immunodeficiency virus 1", "assay": "Antiviral activity against HIV1 NL4-3 harboring D30N mutation in protease encoding region infected in human […] cells assessed as inhibition of p24 Gag protein production by ELISA", "format": "functional, organism-based", "settings": "Human immunodeficiency virus 1, NL4-3", "method_in_brief": "as §1"}, "[13]": {"test_system": "Human immunodeficiency virus 1", "assay": "Antiviral activity against HIV1 subtype E 92TH019 infected in human PHA-PBM cells after 7 days by MTT assay", "format": "functional, organism-based", "settings": "Human immunodeficiency virus 1, subtype E 92TH019, PBMC, 168 h"}, "[14]": {"test_system": "Human immunodeficiency virus 1", "assay": "Ratio of EC50 for HIV1 NL4-3 harboring L33F mutation in protease encoding region infected in human […] cells to EC50 for HIV1 NL4-3 infected in human MT4 cells", "format": "functional"}, "[15]": {"test_system": "Human immunodeficiency virus 1", "assay": "Ratio of EC50 for saquinavir to compound against HIV1 NL4-3 harboring G48V mutation in protease encoding region infected in human […] cells", "format": "functional"}, "[16]": {"test_system": "Human immunodeficiency virus 1", "assay": "Antiviral activity against HIV1 subtype C 97ZA003 infected in human PHA-PBM cells after 7 days by MTT assay", "format": "functional, organism-based", "settings": "Human immunodeficiency virus 1, subtype C 97ZA003, PBMC, 168 h"}, "[17]": {"test_system": "Human immunodeficiency virus 1", "assay": "Ratio of EC50 for HIV1 NL4-3 harboring L90M mutation in protease encoding region infected in human […] cells to EC50 for HIV1 NL4-3 infected in human MT4 cells", "format": "functional"}, "[18]": {"test_system": "Human immunodeficiency virus 1", "assay": "Ratio of EC50 for amprenavir to compound against HIV1 NL4-3 harboring Q58E mutation in protease encoding region infected in human […] cells", "format": "functional"}, "[19]": {"test_system": "Human immunodeficiency virus 1", "assay": "Ratio of EC50 for nelfinavir to compound against HIV1 NL4-3 harboring D30N mutation in protease encoding region infected in human […] cells", "format": "functional"}, "[20]": {"test_system": "Human immunodeficiency virus 1", "assay": "Ratio of EC50 for HIV1 NL4-3 harboring I85V mutation in protease encoding region infected in human […] cells to EC50 for HIV1 NL4-3 infected in human MT4 cells", "format": "functional"}, "[21]": {"test_system": "Human immunodeficiency virus 1", "assay": "Antiviral activity against HIV1 NL4-3 harboring L90M mutation in protease encoding region infected in human […] cells assessed as inhibition of p24 Gag protein production by ELISA", "format": "functional, organism-based", "settings": "Human immunodeficiency virus 1, NL4-3", "method_in_brief": "as §1"}, "[22]": {"test_system": "Human immunodeficiency virus 1", "assay": "Ratio of EC50 for HIV1 NL4-3 harboring L10F/M46I/I47V/V82I/I85V mutation in protease encoding region infected in human […] cells to EC50 for HIV1 NL4-3 infected in human MT4 cells", "format": "functional"}, "[23]": {"test_system": "Human immunodeficiency virus 1", "assay": "Antiviral activity against HIV1 NL4-3 harboring Q58E mutation in protease encoding region infected in human […] cells assessed as inhibition of p24 Gag protein production by ELISA", "format": "functional, organism-based", "settings": "Human immunodeficiency virus 1, NL4-3", "method_in_brief": "as §1"}, "[24]": {"test_system": "Human immunodeficiency virus 1", "assay": "Ratio of EC50 for amprenavir to compound against HIV1 NL4-3 harboring I47V mutation in protease encoding region infected in human […] cells", "format": "functional"}, "[25]": {"test_system": "Human immunodeficiency virus 1", "assay": "Ratio of EC50 for ritonavir to compound against HIV1 NL4-3 harboring M46I mutation in protease encoding region infected in human […] cells", "format": "functional"}, "[26]": {"test_system": "Human immunodeficiency virus 1", "assay": "Ratio of EC50 for HIV1 NL4-3 harboring V82I/I85V mutation in protease encoding region infected in human […] cells to EC50 for HIV1 NL4-3 infected in human MT4 cells", "format": "functional"}, "[27]": {"test_system": "Human immunodeficiency virus 1", "assay": "Ratio of EC50 for HIV1 NL4-3 harboring I47V mutation in protease encoding region infected in human […] cells to EC50 for HIV1 NL4-3 infected in human MT4 cells", "format": "functional"}, "[28]": {"test_system": "Human immunodeficiency virus 1", "assay": "Antiviral activity against HIV1 JRFL infected in human PHA-PBM cells after 7 days by MTT assay", "format": "functional, organism-based", "settings": "Human immunodeficiency virus 1, JRFL, PBMC, 168 h"}, "[29]": {"test_system": "Human immunodeficiency virus 1", "assay": "Antiviral activity against HIV1 subtype A 92UG037 infected in human PHA-PBM cells after 7 days by MTT assay", "format": "functional, organism-based", "settings": "Human immunodeficiency virus 1, subtype A 92UG037, PBMC, 168 h"}, "[30]": {"test_system": "Human immunodeficiency virus 1", "assay": "Ratio of EC50 for ritonavir to compound against HIV1 NL4-3 harboring V82I mutation in protease encoding region infected in human […] cells", "format": "functional"}, "[31]": {"test_system": "Human immunodeficiency virus 1", "assay": "Antiviral activity against HIV1 NL4-3 harboring V82I/I85V mutation in protease encoding region infected in human […] cells assessed as inhibition of p24 Gag protein production by ELISA", "format": "functional, organism-based", "settings": "Human immunodeficiency virus 1, NL4-3", "method_in_brief": "as §1"}, "[32]": {"test_system": "Human immunodeficiency virus 1", "assay": "Antiviral activity against HIV1 NL4-3 harboring I50V mutation in protease encoding region infected in human […] cells assessed as inhibition of p24 Gag protein production by ELISA", "format": "functional, organism-based", "settings": "Human immunodeficiency virus 1, NL4-3", "method_in_brief": "as §1"}, "[33]": {"test_system": "Human immunodeficiency virus 1", "assay": "Ratio of EC50 for amprenavir to compound against HIV1 NL4-3 harboring M46I/I47V mutation in protease encoding region infected in human […] cells", "format": "functional"}}, "data": [{"compound": "COc1ccc(S(=O)(=O)N(C[C@@H]2CCC(=O)N2)C[C@@H](O)[C@H](Cc2ccccc2)NC(=O)O[C@@H]2C[C@@H]3CCO[C@@H]3C2)cc1", "values": [{"measurement": "Ratio EC50", "setting": "[1]", "result": 1.2}, {"measurement": "Ratio EC50", "setting": "[2]", "result": 2.1}, {"measurement": "EC50", "setting": "[3]", "result": 28, "unit": "nM"}, {"measurement": "Ratio EC50", "setting": "[4]", "result": 1}, {"measurement": "Ratio EC50", "setting": "[5]", "result": 10}, {"measurement": "Ratio EC50", "setting": "[6]", "result": 18.7}, {"measurement": "Ratio EC50", "setting": "[7]", "result": 1.6}, {"measurement": "Ratio EC50", "setting": "[8]", "result": 1.6}, {"measurement": "EC50", "setting": "[9]", "result": 28, "unit": "nM"}, {"measurement": "EC50", "setting": "[10]", "result": 97, "unit": "nM"}, {"measurement": "EC50", "setting": "[11]", "result": 24, "unit": "nM"}, {"measurement": "EC50", "setting": "[12]", "result": 20, "unit": "nM"}, {"measurement": "EC50", "setting": "[13]", "result": 15, "unit": "nM"}, {"measurement": "Ratio EC50", "setting": "[14]", "result": 1.2}, {"measurement": "Ratio EC50", "setting": "[15]", "result": 5.1}, {"measurement": "EC50", "setting": "[16]", "result": 15, "unit": "nM"}, {"measurement": "Ratio EC50", "setting": "[17]", "result": 1.4}, {"measurement": "Ratio EC50", "setting": "[18]", "result": 1}, {"measurement": "Ratio EC50", "setting": "[19]", "result": 5.6}, {"measurement": "Ratio EC50", "setting": "[20]", "result": 1}, {"measurement": "EC50", "setting": "[21]", "result": 32, "unit": "nM"}, {"measurement": "Ratio EC50", "setting": "[22]", "result": ">43"}, {"measurement": "EC50", "setting": "[23]", "result": 33, "unit": "nM"}, {"measurement": "Ratio EC50", "setting": "[24]", "result": 1.2}, {"measurement": "Ratio EC50", "setting": "[25]", "result": 1.2}, {"measurement": "Ratio EC50", "setting": "[26]", "result": 1.5}, {"measurement": "Ratio EC50", "setting": "[27]", "result": 1.6}, {"measurement": "EC50", "setting": "[28]", "result": 15, "unit": "nM"}, {"measurement": "EC50", "setting": "[29]", "result": 15, "unit": "nM"}, {"measurement": "Ratio EC50", "setting": "[30]", "result": 1.5}, {"measurement": "EC50", "setting": "[31]", "result": 35, "unit": "nM"}, {"measurement": "EC50", "setting": "[32]", "result": 15, "unit": "nM"}, {"measurement": "Ratio EC50", "setting": "[33]", "result": 1.3}]}]}
